Measured values pooled from the literature.
Compare with care: the assays were run in different laboratories.
Cyp2e1: Cytochrome P450 2E1 (Cyp2e1, Rattus norvegicus, UniProt P05182)

| SMILES | tested on | test | test system | conditions | measurement | result |
| --- | --- | --- | --- | --- | --- | --- |
| N=c1c2c(-c3ccccc3)c(-c3ccccc3)n(Cc3ccccc3)c2ncn1[C@H]1CC[C@H](O)CC1 |  |  | female minipig, plasma | intravenous, 0.25 mg/kg, single dose | clearance | 0.6 mL/min/kg |
| COc1ccnc(C(=O)N[C@H]2COC(=O)[C@H](Cc3ccccc3)[C@@H](OC(=O)C(C)C)[C@H](C)OC2=O)c1OCOC(=O)C(C)C |  |  | rat | topical | LD50 | > 5000 mg/kg |
| CCN(CC)CCNC(=O)c1c(C)[nH]c(/C=C2\C(=O)Nc3ccc(F)cc32)c1C | Calu-3 | cell growth or viability, resazurin |  |  | CC50 | 45.7 µM |
| O=c1c(O[C@@H]2O[C@H](CO)[C@@H](O)[C@H](O)[C@H]2O)c(-c2ccc(O)cc2)oc2cc(O)cc(O)c12 | MCF7 | cell growth or viability, WST-1 |  |  | IC50 | 15.7 µM |
| CC(C)(C)NC(=O)N[C@H](C(=O)N1C[C@H]2[C@@H]([C@H]1C(=O)NC(CC1CCC1)C(=O)C(N)=O)C2(C)C)C(C)(C)C (stereo partly shown) | Calu-3 | cell growth or viability, MTT |  | 48 h | CC50 | > 250 µM |
| CCCCCn1nc(C(=O)Nc2cccc3ccccc23)c2ccccc21 |  | metabolic stability | Sprague-Dawley rat, liver microsomes | 1 µM, pH 7.4 | microsomal CLint | 430 µL/min/mg |
| C=CC(=O)Nc1cccc(-c2snc3cc(-c4ccc(N)c(OC)c4)cnc23)c1 | Calu-3 | cell growth or viability, resazurin |  |  | CC50 | > 60 µM |
| O=C(O)C(F)(F)C(F)(F)C(F)(F)C(F)(F)C(F)(F)C(F)(F)C(F)(F)F | Solute carrier organic anion transporter family member 1B3 (SLCO1B3, Homo sapiens, UniProt Q9NPD5) | transporter uptake, substrate | CHO | 1 min, pH 7.4 | Km | 91.6 µM |
| OCCCCO | Cyp2e1 | enzyme activity, inhibitor | Fischer 344 rat, liver microsomes | 25 mM, 30 min | activity vs control | 17% |
| CCCCCn1cc(C(=O)Nc2cccc3ccccc23)c2ccccc21 |  | metabolic stability | Sprague-Dawley rat, liver microsomes | 1 µM, pH 7.4 | microsomal CLint | 310 µL/min/mg |
| C=CC1CO1 (stereo not shown) | Cyp2e1 | enzyme activity, inhibitor | rat, liver microsomes |  | Ki | 24 µM |
| NC(=O)c1c(NC(=O)c2cnn3c(C(F)(F)F)cc(-c4ccccc4)nc23)sc2c1CCCC2 | Calu-3 | cell growth or viability, MTT |  | 48 h | CC50 | > 125 µM |
| Cc1ncc2n1-c1ccc(Cl)cc1C(c1ccccc1F)=NC2 |  | metabolic stability | male rat, liver microsomes | 1 µM | microsomal CLint | > 250 µL/min/mg |
